Screening data as filed in PubChem.
Autophagy HCS = autophagy modulators in MEF cells, primary screen, imaging, high-content, MEF GFP-LC3. MEF GFP-LC3 puncta imaging; test concentration mostly 10 µM. calls only at 10 µM (by protocol). hit rate 0.98% among 190,000. AID 463193, 2010;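 active means percentage of spot-positive cells more than 3 SD above its plate mean, without a fluorescence outlier flag or 80% toxicity; inconclusive means no clear call, values can overlap the other calls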
MT stabilize HCS = microtubule stabilizers in HeLa cells, primary screen, imaging, high-content imaging. HeLa tubulin immunostaining HCS, 24 h; share of cells brighter than vehicle mean+2SD. % tubulin-high responders, % at 10 µM. hit rate 0.83% among 200,000. AID 2205, 2009;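 active means plate Z-score above 3 for both tubulin-high and condensed-nucleus cell shares, with cell loss under 80%, at 10 µM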;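 further: anti alpha tubulin signal scored within the nucleus-defined area of each cell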
b-catenin transl = modulators of beta-catenin nuclear translocation, primary screen, imaging, HeLa cells, immunofluorescence, high-content; nuclear translocation activity, % at 5 µM; hit rate 0.3% among 190,000;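 active means nuclear translocation activity above 50% at 5 µM, with a well cell count of 50 or more; inconclusive means wells under 50 cells across six images, flagged as toxic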;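 further: per-cell ratio of nuclear to cytoplasmic median beta-catenin stain intensity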
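Read-out: Nuclear/cytoplasmic beta-catenin signal ratio, % activation | Assay system: Human HeLa cell line | Times: 24 h compound exposure at 37°C, 5% CO2 | Signal: Fluorescence imaging of beta-catenin antibody stain plus DAPI | Dosing: 5 µM primary, 0.02–20 µM confirmation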
Tb hexokinase = Trypanosoma brucei hexokinase 1 inhibitors, primary screen, biochemical, G6PDH-coupled NADH absorbance, MLSCN library; inhibition, % at 10 µM; recombinant TbHK1, G6PDH-coupled NADH A340; AID 1430, 2008; hit rate 0.11% among 220,000; hexokinase 1 [Trypanosoma brucei];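 active means inhibition of 50% or more in the single-dose primary screen; inactive means inhibition below 50%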
Insulin prom up = insulin promoter activators in MIN6 cells, imaging, high-content screening, mouse beta cells | MIN6 insulin promoter-GFP reporter; hits give high values | z-score at 5 µM | hit rate 0.3% among 190,000 | AID 1625, 2009;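 active means z-score above 3 at 5 µM with at least 500 cells counted in the well; inconclusive means wells under 500 cells, flagged as cytotoxic or low count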
Each line names hits and unclear results; the compound was inactive in the other large screens. Most compounds without a hit are left out; they make up all but 1.9% or so of the library.

COc1ccc(OC)c(NC(=O)c2ccccc2N(Cc2ccccc2)S(C)(=O)=O)c1	none
CCCC(=NCCc1c(C)[nH]c2ccccc12)C1=C(O)CC(c2ccccc2)CC1=O (configuration not stated)	MT stabilize HCS 26, b-catenin transl 132 (no result: Insulin prom up)
O=C(CSc1nnc(-c2ccccc2O)o1)Oc1ccc(OCc2ccccc2)cc1	Autophagy HCS active (no result: Insulin prom up)
O=C(c1ccc2nc[nH]c2c1)N1CCc2ccccc2C1	none
Cc1ccc(S(=O)(=O)/N=S(\C)CC2CC2(Cl)Cl)cc1 (configuration not stated)	none (no result: Insulin prom up)
CCN1CC(CN(C)Cc2cn(-c3cccc(C)c3)nc2-c2cccc(F)c2)CC1=O (configuration not stated)	none
O=C(COC(=O)C1CCCCC1)Nc1ccccc1OC(F)F	none
Cc1ccc(Cn2nnc3c(=O)[nH]c(C4CCN(S(=O)(=O)c5ccccc5)CC4)nc32)cc1	none
Cc1ccc(N2C(=O)c3cccc4c(N)ccc(c34)C2=O)c2cccnc12	b-catenin transl 67, Insulin prom up inconclusive (no result: Autophagy HCS, MT stabilize HCS)
Cc1cc(NC(=O)c2cc(-c3ccc(C)s3)nc3ccccc23)no1	none (no result: b-catenin transl)
CCOc1ccc(-n2c(N)c(-c3nc4ccccc4n3C)c3nc4ccccc4nc32)cc1	Autophagy HCS active
COc1ccc(Cn2c(SCc3cc(C)ccc3C)nc3cc(OC)c(OC)cc3c2=N)cc1	Autophagy HCS active
CCCCOc1ccc(C(=O)C(CN2CCOCC2)c2ccccc2)cc1 (configuration not stated)	Autophagy HCS active, b-catenin transl inconclusive (no result: Insulin prom up)
Cc1ccc2c(c1)-c1c(ssc1=S)C(C)(C)N2C(=O)CSc1nncn1C	none
CCOC(=O)Nc1ccc2c(c1)N(C(=O)OC)c1ccccc1CC2	MT stabilize HCS 34
CCOc1cc(NC(=O)c2ccco2)c(OCC)cc1NC(=O)COc1ccccc1C	Autophagy HCS active (no result: b-catenin transl, Insulin prom up)
CC(C)c1csc(CN2CCCC(CCC(=O)NCc3ccccc3F)C2)n1 (configuration not stated)	MT stabilize HCS 24.9 (no result: Insulin prom up)
CC(=O)Nc1ccc(NS(=O)(=O)c2cc([N+](=O)[O-])ccc2C)cc1	none
COc1cc2c(OC(C)=O)c3c(c(-c4ccc5c(c4)OCO5)c2cc1OC)C(=O)OC3	Autophagy HCS active
Cc1cccc(NC(=S)N/N=C/c2c[nH]c3ccccc23)c1	MT stabilize HCS 14 (no result: b-catenin transl)
Cc1cc(NC(=O)COC(=O)[C@@H](NS(=O)(=O)c2ccc(Br)cc2)C(C)C)no1	none (no result: Autophagy HCS, MT stabilize HCS)
COc1ccc(-c2nc(C)c(C(C)=O)n2O)cc1OC	Autophagy HCS active
CCOCC(=O)Nc1ccc(OCc2ccccc2)cc1	Autophagy HCS active
Cc1cc(C)c2nc(Cl)c(CN(Cc3ccco3)C(=O)Nc3ccccc3C)cc2c1	MT stabilize HCS 21
O=c1c2c3c(sc2nc2n1CCC2)CCCCC3	Autophagy HCS active
COc1ccc(N2CCN(C(CNC(=O)C(=O)NCc3ccc4c(c3)OCO4)c3ccco3)CC2)cc1 (configuration not stated)	none
O=C(O)c1ccccc1C(=O)Nc1ccc(-c2csc(-c3ccccc3)n2)cc1	none
CC1(C)CC2CC(C)(CN2Cc2c(O)ccc3ccccc23)C1 (configuration not stated)	none (no result: Insulin prom up)
N#CCOC(=O)c1c2c(nc3ccccc13)CCC2	none (no result: Insulin prom up)
CC(C)(C)NC(=O)C(c1ccc(O)cc1)N(C(=O)Cn1nnc(-c2ccc(F)cc2)n1)c1ccccc1F (configuration not stated)	none
Cc1ccn2c(NC3CCCCC3)c(C)nc2c1	Insulin prom up 3.9
Cc1ccc(N/C(N)=N/c2nc3c(c(=O)[nH]2)CCCC3)c(C)c1	MT stabilize HCS 20
Cc1n(N)c2ccccc2[n+]1CC(=O)c1ccccc1	none
CC(=O)c1cccc(NC(=O)C(C)N2CCc3ccccc3C2)c1 (configuration not stated)	none (no result: Autophagy HCS, MT stabilize HCS)
COc1cc(C2C3=C(CCCC3=O)Nc3ccc4ncccc4c32)ccc1O (configuration not stated)	MT stabilize HCS 33
OC(CON=C1c2ccccc2-c2ccccc21)CN1CCNCC1 (configuration not stated)	none
COc1cc2c(O)c3c(c(-c4ccc5c(c4)OCO5)c2cc1OC)C(=O)OC3	Autophagy HCS active
